Assay results as given in ChEMBL document CHEMBL5370586 (J Nat Prod, 2023).
The source made the active and inactive calls.

Key:
DU-145 [1] = assay: Induction of cell death in human DU-145 cells assessed as reduction in cell nucleus circularity at 1 to 10 uM measured after 72 hrs by Hoechst 33342 staining based high content imaging fluorescence microscopic analysis; format: functional; settings: dose 1-10 µM
How it was run: (§1)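 DU145 or PC-3 cells seeded at 2 × 10^3 per well and given CBD at 1, 5 or 10 μM with serum for 72 h; staurosporine as positive control. Stained 30 min with Hoechst 33342 (1:5000), YO-PRO-1 (1:1000) and PI (1:1000). High-content imaging with a 63× water objective. Hoechst gave confluency, nucleus area and circularity; YO-PRO/PI gave healthy, early and late apoptotic fractions.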

PWR-1E [2] = assay: Induction of apoptosis in human PWR-1E cells assessed as early apoptotic cells at 1 to 10 uM incubated for 72 hrs […] and propidium iodide staining based high content imaging fluorescence microscopic analysis; format: toxicity, cell-based; settings: dose 1-10 µM
How it was run: (§2)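 PWR-1E cells seeded at 2 × 10^3 per well and given CBD at 1, 2 or 10 μM without serum for 72 h. Stained with Hoechst 33342, YO-PRO-1 and PI, then imaged by high-content microscopy. Scored for confluency and for healthy, early and late apoptotic fractions; at least three independent experiments.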

PWR-1E [3] = assay: Induction of apoptosis in human PWR-1E cells assessed as late apoptotic cells at 1 to 10 uM incubated for 72 hrs by YO-PRO and propidium iodide staining based high content imaging fluorescence microscopic analysis; format: toxicity, cell-based; settings: dose 1-10 µM; how it was run: as §2
PC-3 [4] = assay: Antiproliferative activity against human PC-3 cells assessed as reduction in cell viability incubated for 72 hrs in presence of capsazepine by MTT assay; format: functional, cell-based
How it was run: (§3)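 DU145 or PC-3 cells pretreated 1 h with SR141716 (CB1 antagonist), SR144528 (CB2 antagonist), capsazepine (TRPV1 antagonist) or LPI (GPR55 agonist), then given CBD for 72 h. MTT read-out as % of vehicle. Compared with CBD alone by t-test; at least three independent experiments.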

DU-145 [5] = assay: Induction of apoptosis in human DU-145 cells at IC50 concentration incubated for 48 hrs by YO-PRO and PI staining based flow cytometry analysis; format: functional, cell-based
How it was run: (§4)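 After 48 h CBD, DU145 (4 × 10^4 per well) or PC-3 (3 × 10^4 per well) supernatant and trypsinised cells pooled. Stained in ice-cold PBS with YO-PRO (1:1000) and propidium iodide (1:1000). Flow cytometry gated live, early apoptotic and late apoptotic cells and DNA fragmentation.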

PC-3 [6] = assay: Anti-invasive activity against human PC-3 cells assessed as reduction in MMP-9 protein secretion incubated for 48 hrs by ELISA analysis; format: functional, cell-based
PC-3 [7] = assay: Antiproliferative activity against human PC3 cells assessed as reduction in cell viability incubated for 72 hrs in serum deprivation condition by MTT assay; format: functional, cell-based; settings: PC-3, 72 h
How it was run: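 Cells seeded at 1 × 10^3 (DU145, PC-3), 6 × 10^3 (LNCaP), 2 × 10^3 (PWR-1E) or 4.5 × 10^3 (RWPE-1) per well and left to adhere 24 h. CBD (0–100 μM) then given for 72 h in serum-free medium. MTT added for 3 h at 37 °C, formazan dissolved in DMSO, absorbance read at 570 nm. Viability is % of vehicle; IC50 by nonlinear regression; at least three independent experiments.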

DU-145 [8] = assay: Antiproliferative activity against human DU-145 cells assessed as reduction in cell viability incubated for 72 hrs in presence of SR144528 by MTT assay; format: functional, cell-based; how it was run: as §3
PWR-1E [9] = assay: Induction of apoptosis in human PWR-1E cells assessed as reduction in fraction of healthy cells at 1 to 10 uM incubated for 72 hrs by YO-PRO and propidium iodide staining based high content imaging fluorescence microscopic analysis; format: toxicity, cell-based; settings: dose 1-10 µM; how it was run: as §2
DU-145 [10] = assay: Induction of apoptosis in human DU-145 cells assessed as early apoptotic cells at 1 to 10 uM incubated for 72 hrs by YO-PRO and propidium iodide staining based high content imaging fluorescence microscopic analysis; format: functional, cell-based; settings: dose 1-10 µM; how it was run: as §1
DU-145 [11] = assay: Antiproliferative activity against human DU-145 cells assessed as reduction in cell viability incubated for 72 hrs in presence of SR141716 by MTT assay; format: functional, cell-based; how it was run: as §3
DU-145 [12] = assay: Induction of cell cycle arrest in human DU-145 cells assessed as arrest in G1/S phase by measuring reduction in cyclin D3 protein expression at IC50 concentration incubated for 48 hrs by Western blotting analysis relative to control; format: functional; set-up: scale not given: the % may be the effect or the level left
How it was run: (§5)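 DU145 or PC-3 cells seeded at 5 × 10^4 per well and given CBD for 48 h. Lysed in ice-cold RIPA with protease/phosphatase inhibitor; 40 μg protein per lane, SDS-PAGE, PVDF transfer, milk block. Primary antibodies overnight at 4 °C, then HRP secondary 1 h at room temperature, chemiluminescence. Densitometry normalised to loading control, then to vehicle; at least three experiments.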

PC-3 [13] = assay: Anti-invasive activity against human PC-3 cells assessed as reduction in MMP-1 protein secretion incubated for 48 hrs by ELISA analysis; format: functional, cell-based
PWR-1E [14] = assay: Cytotoxicity against human PWR-1E cells assessed as reduction in cell confluency at 1 to 10 uM incubated for 72 hrs by Hoechst 33342 staining based high-content fluorescence microscopy; format: toxicity; settings: dose 1-10 µM; how it was run: as §2
PC-3 [15] = assay: Antiproliferative activity against human PC-3 cells assessed as reduction in cell colonies incubated for 48 hrs detached and reseeded without compound and measured after 7 days by glutaraldehyde/crystal violet staining based clonogenic assay relative to control; format: functional; set-up: scale not given: the % may be the effect or the level left
How it was run: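 PC-3 cells left to adhere 24 h, then treated 48 h. Detached and reseeded at 500 cells per well without drug, then grown 7 days at 37 °C, 5% CO2, with medium changed every 2–3 days. Colonies fixed and stained with glutaraldehyde/crystal violet and counted.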

DU-145 [16] = assay: Induction of cell death in human DU-145 cells assessed as reduction in cell nucleus area at 1 to 10 uM measured after 72 hrs by Hoechst 33342 staining based high content imaging fluorescence microscopic analysis; format: functional; settings: dose 1-10 µM; how it was run: as §1
PC-3 [17] = assay: Induction of cell cycle arrest in human PC-3 cells assessed as arrest in G1/S phase by measuring reduction in CDK2 protein expression at IC50 concentration incubated for 48 hrs by Western blotting analysis; format: functional, cell-based; how it was run: as §5
PWR-1E [18] = assay: Induction of cell death in human PWR-1E cells assessed as reduction in nucleus area at 1 to 10 uM incubated for 72 hrs by Hoechst 33342 staining based high-content fluorescence microscopy; format: toxicity; settings: dose 1-10 µM
PC-3 [19] = assay: Anti-invasive activity against human PC-3 cells assessed as increase in E-cadherin protein expression incubated for 48 hrs by Western blotting analysis; format: functional
PC-3 [20] = assay: Induction of apoptosis in human PC-3 cells assessed as reduction in fraction of healthy cells at 1 to 10 uM incubated for 72 hrs by YO-PRO and propidium iodide staining based high content imaging fluorescence microscopic analysis; format: functional, cell-based; settings: dose 1-10 µM; how it was run: as §1
DU-145 [21] = assay: Induction of cell cycle arrest in human DU-145 cells assessed as arrest in G2/M phase by measuring reduction in CDK7 protein expression at IC50 concentration incubated for 48 hrs by Western blotting analysis; format: functional, cell-based; how it was run: as §5
DU-145 [22] = assay: Induction of cell cycle arrest in human DU-145 cells assessed as arrest in G2/M phase by measuring reduction in CDK1 protein expression at IC50 concentration incubated for 48 hrs by Western blotting analysis; format: functional, cell-based; how it was run: as §5
DU-145 [23] = assay: Antiproliferative activity against human DU-145 cells assessed as reduction in cell confluency at 5 to 10 uM measured after 72 hrs by Hoechst 33342 staining based high content imaging fluorescence microscopic analysis; format: functional; settings: dose 5-10 µM; how it was run: as §1
PC-3 [24] = assay: Anti-invasive activity against human PC-3 cells assessed as reduction in MMP-3 protein secretion incubated for 48 hrs by ELISA analysis; format: functional, cell-based
DU-145 [25] = assay: Induction of apoptosis in human DU-145 cells assessed as reduction in fraction of healthy cells at 1 to 10 uM incubated for 72 hrs by YO-PRO and propidium iodide staining based high content imaging fluorescence microscopic analysis; format: functional, cell-based; settings: dose 1-10 µM; how it was run: as §1
[26] = target: Serine/threonine-protein kinase AKT (Homo sapiens) (UniProt P31751+Q9Y243+P31749); assay: Inhibition of AKT phosphorylation in human DU-145 cells at IC50 concentration incubated for 48 hrs by Western blot analysis relative to control; format: cell-based
How it was run: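 Cells seeded at 5 × 10^4 per well and treated 48 h with an IC50 dose of CBD in DU145 or PC-3. Lysed in ice-cold RIPA with protease/phosphatase inhibitor. 40 μg protein per lane on SDS-PAGE, then PVDF. Probed overnight at 4 °C for phospho-AKT and total AKT, HRP detection. Densitometry normalised to loading control, then to vehicle. Mean ± SD, ≥3 experiments, t-test.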

PC-3 [27] = assay: Induction of apoptosis in human PC-3 cells at IC50 concentration incubated for 48 hrs by YO-PRO and PI staining based flow cytometry analysis; format: functional, cell-based; how it was run: as §4
PC-3 [28] = assay: Induction of cell cycle arrest in human PC-3 cells assessed as arrest in G2/M phase by measuring reduction in CDK7 protein expression at IC50 concentration incubated for 48 hrs by Western blotting analysis; format: functional, cell-based; how it was run: as §5

Serine/threonine-protein kinase AKT (Homo sapiens), sequence (P31749 whole entry, looked up): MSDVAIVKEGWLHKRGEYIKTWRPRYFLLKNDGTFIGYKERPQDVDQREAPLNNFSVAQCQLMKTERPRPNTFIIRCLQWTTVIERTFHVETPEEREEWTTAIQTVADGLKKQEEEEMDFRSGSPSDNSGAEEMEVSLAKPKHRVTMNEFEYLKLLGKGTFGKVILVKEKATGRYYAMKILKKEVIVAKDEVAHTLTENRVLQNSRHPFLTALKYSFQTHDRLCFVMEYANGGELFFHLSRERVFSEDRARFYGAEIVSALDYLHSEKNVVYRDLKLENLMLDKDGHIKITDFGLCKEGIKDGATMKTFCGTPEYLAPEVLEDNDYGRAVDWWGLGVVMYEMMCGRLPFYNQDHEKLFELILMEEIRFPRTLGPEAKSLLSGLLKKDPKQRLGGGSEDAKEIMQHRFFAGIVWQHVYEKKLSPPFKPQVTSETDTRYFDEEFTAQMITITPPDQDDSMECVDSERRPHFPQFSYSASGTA
Serine/threonine-protein kinase AKT (Homo sapiens), sequence (P31751 whole entry, looked up): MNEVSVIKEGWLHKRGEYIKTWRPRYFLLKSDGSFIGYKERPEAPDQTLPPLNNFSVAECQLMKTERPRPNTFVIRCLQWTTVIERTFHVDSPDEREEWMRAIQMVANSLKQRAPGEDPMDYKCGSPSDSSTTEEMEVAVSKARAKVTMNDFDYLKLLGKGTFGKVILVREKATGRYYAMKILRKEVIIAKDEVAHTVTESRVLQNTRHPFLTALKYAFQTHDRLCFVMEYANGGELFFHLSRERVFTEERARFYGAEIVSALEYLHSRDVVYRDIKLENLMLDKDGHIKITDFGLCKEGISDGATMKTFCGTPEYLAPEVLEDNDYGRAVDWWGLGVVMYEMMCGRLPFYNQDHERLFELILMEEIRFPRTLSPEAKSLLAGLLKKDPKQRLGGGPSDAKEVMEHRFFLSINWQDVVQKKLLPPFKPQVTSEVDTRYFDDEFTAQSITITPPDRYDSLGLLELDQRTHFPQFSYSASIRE
Serine/threonine-protein kinase AKT (Homo sapiens), sequence (Q9Y243 whole entry, looked up): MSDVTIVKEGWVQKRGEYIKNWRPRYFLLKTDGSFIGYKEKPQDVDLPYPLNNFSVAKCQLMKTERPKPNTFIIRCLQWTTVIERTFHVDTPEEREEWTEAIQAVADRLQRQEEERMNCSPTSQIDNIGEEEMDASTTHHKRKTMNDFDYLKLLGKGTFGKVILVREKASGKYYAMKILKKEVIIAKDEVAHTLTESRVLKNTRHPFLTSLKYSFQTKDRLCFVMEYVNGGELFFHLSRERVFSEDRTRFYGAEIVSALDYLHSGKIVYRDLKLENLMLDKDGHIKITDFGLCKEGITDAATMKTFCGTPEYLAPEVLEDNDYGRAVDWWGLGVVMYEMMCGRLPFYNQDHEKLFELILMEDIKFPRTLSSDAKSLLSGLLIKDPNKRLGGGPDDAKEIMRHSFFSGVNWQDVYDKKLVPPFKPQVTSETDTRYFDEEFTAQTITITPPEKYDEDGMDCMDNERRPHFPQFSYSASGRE

C=C(C)[C@@H]1CCC(C)=C[C@H]1c1c(O)cc(CCCCC)cc1O [CANNABIDIOL]
active: Activity (PC-3 [4]) | Activity (DU-145 [8]) | Activity (DU-145 [11]) | Activity (PC-3 [17]) | Activity (DU-145 [22]) | Activity (DU-145 [23])
~25%: Activity (PC-3 [15])
>2: Activity (PC-3 [19])
~20%: Activity (DU-145 [12])
2900 nM: IC50 (PC-3 [7])
Toxic: Activity (PWR-1E [2]) | Activity (PWR-1E [3]) | Activity (PWR-1E [9]) | Activity (PWR-1E [14]) | Activity (PWR-1E [18])
inactive: Activity (DU-145 [1]) | Activity (DU-145 [5]) | Activity (PC-3 [6]) | Activity (DU-145 [10]) | Activity (PC-3 [13]) | Activity (DU-145 [16]) | Activity (PC-3 [20]) | Activity (DU-145 [21]) | Activity (PC-3 [24]) | Activity (DU-145 [25]) | Activity (PC-3 [27]) | Activity (PC-3 [28])
40%: inhibition [26]
